# Results as given in ChEMBL document CHEMBL1955865, “Synthesis of novel spirooxindole derivatives by one pot multicomponent reaction and their antimicrobial activity” (2012).
# The source made the active and inactive calls. The calls are words filed in the database; no cut-off is given here.
# What was measured:
# Staphylococcus aureus [1] = assay: Antibacterial activity against Staphylococcus aureus MTCC 96 after 24 hrs by twofold serial dilution method; format: functional; details: MTCC 96, 24 h
# Outline: (§1)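 Bacteria grown in Mueller Hinton broth for 24 h at 37 °C and diluted to about 10^4 CFU/ml. Compound in 2% DMSO was serially diluted two-fold (1000 to 15.62 µg/ml) in medium in 96-well plates and inoculated. Plates were incubated 24 h at 37 °C. 5 µl of broth was spotted onto MHA, and MIC was taken as the lowest concentration with no visible growth on agar.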
# Staphylococcus aureus [2] = assay: Antibacterial activity against methicillin-resistant Staphylococcus aureus after 24 hrs by twofold serial dilution method; format: functional
# Outline: (§2)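 Broth microdilution in MHB following the standard bacterial reference method. Compound was dissolved in DMSO (2%) and serially diluted two-fold from 1000 to 15.62 µg/ml in 96-well plates, with an inoculum of about 10^4 CFU/ml. Streptomycin and ciprofloxacin were positive controls. After 24 h at 37 °C, 5 µl of broth was subcultured on MHA. MIC was the lowest concentration without visible growth on agar.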
# Micrococcus luteus [3] = assay: Antibacterial activity against Micrococcus luteus after 24 hrs by twofold serial dilution method; format: functional; outline: as §1
# Klebsiella aerogenes [4] = assay: Antibacterial activity against Enterobacter aerogenes MTCC 111 after 24 hrs by twofold serial dilution method; format: functional; details: MTCC 111, 24 h; outline: as §1
# Proteus vulgaris [5] = assay: Antibacterial activity against Proteus vulgaris MTCC 1771 after 24 hrs by twofold serial dilution method; format: functional; details: MTCC 1771, 24 h; outline: as §1
# Klebsiella pneumoniae [6] = assay: Antibacterial activity against Klebsiella pneumoniae MTCC 109 after 24 hrs by twofold serial dilution method; format: functional; details: MTCC 109, 24 h; outline: as §1
# Salmonella typhimurium [7] = assay: Antibacterial activity against Salmonella Typhimurium MTCC 1251 after 24 hrs by two-fold serial dilution method; format: functional, Salmonella enterica subsp. enterica serovar Typhimurium; details: Salmonella enterica, MTCC 1251, 24 h; outline: as §1
# [8] = system: Salmonella enterica subsp. enterica serovar Paratyphi B; assay: Antibacterial activity against Salmonella paratyphi B after 24 hrs by twofold serial dilution method; format: functional; outline: as §2
# Staphylococcus aureus [9] = assay: Antibacterial activity against Staphylococcus aureus MTCC 96 at 10 ug/disc after 24 hrs by disc diffusion assay; format: functional; details: MTCC 96, 24 h, read-out: IZ
# Outline: (§3)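 Streptomycin positive-control discs (10 µg/disc) on Mueller Hinton agar swabbed with bacterial culture (about 10^4 CFU/ml). Discs stood 30 min at room temperature, then plates were incubated 24 h at 37 °C. Zones of inhibition were recorded in mm, and the experiment was repeated twice.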
# Staphylococcus aureus [10] = assay: Antibacterial activity against methicillin-resistant Staphylococcus aureus at 10 ug/disc after 24 hrs by disc diffusion assay; format: functional; details: read-out: IZ
# Outline: (§4)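 Streptomycin positive-control discs at 10 μg/disc on Mueller Hinton agar, swabbed with bacteria grown 24 h at 37 °C in MHB and diluted to about 10^4 CFU/ml. Discs stood 30 min at room temperature, then plates were incubated 24 h at 37 °C. Inhibition zones were measured in mm; experiment repeated twice.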
# Micrococcus luteus [11] = assay: Antibacterial activity against Micrococcus luteus at 10 ug/disc after 24 hrs by disc diffusion assay; format: functional; details: read-out: IZ; outline: as §3
# Klebsiella aerogenes [12] = assay: Antibacterial activity against Enterobacter aerogenes MTCC 111 at 10 ug/disc after 24 hrs by disc diffusion assay; format: functional; details: MTCC 111, 24 h, read-out: IZ; outline: as §3
# Proteus vulgaris [13] = assay: Antibacterial activity against Proteus vulgaris MTCC 1771 at 10 ug/disc after 24 hrs by disc diffusion assay; format: functional; details: MTCC 1771, 24 h, read-out: IZ; outline: as §3
# Klebsiella pneumoniae [14] = assay: Antibacterial activity against Klebsiella pneumoniae MTCC 109 at 10 ug/disc after 24 hrs by disc diffusion assay; format: functional; details: MTCC 109, 24 h, read-out: IZ; outline: as §3
# Salmonella typhimurium [15] = assay: Antibacterial activity against Salmonella Typhimurium MTCC 1251 at 10 ug/disc after 24 hrs by disc diffusion assay; format: functional, Salmonella enterica subsp. enterica serovar Typhimurium; details: Salmonella enterica, MTCC 1251, 24 h; read-out: IZ; outline: as §3
# [16] = system: Salmonella enterica subsp. enterica serovar Paratyphi B; assay: Antibacterial activity against Salmonella paratyphi B at 10 ug/disc after 24 hrs by disc diffusion assay; format: functional; details: read-out: IZ; outline: as §4
# [17] = Antifungal activity against Malassezia pachydermatis at 1000 ug/disc after 48 hrs by disc diffusion assay; format: functional
# Outline: (§5)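 Fungal disc diffusion with inoculum from SDA spores (filamentous) or SDB culture (yeast). Test cultures were swabbed on agar, and discs at 1000 µg/disc were left 30 min at room temperature, with a solvent negative control. Plates were incubated 48 h at 27 °C. Zone of inhibition was measured in mm, and the experiment was repeated twice.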
# Candida albicans [18] = assay: Antifungal activity against Candida albicans MTCC 227 at 1000 ug/disc after 48 hrs by disc diffusion assay; format: functional; details: MTCC 227, 48 h, read-out: IZ; outline: as §5
# Botrytis cinerea [19] = assay: Antifungal activity against Botrytis cinerea at 1000 ug/disc after 48 hrs by disc diffusion assay; format: functional; details: read-out: IZ; outline: as §5
# [20] = Antifungal activity against Malassezia pachydermatis after 48 to 72 hrs by twofold serial dilution method; format: functional
# Outline: (§6)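 Broth two-fold serial dilution, 1000 to 15.62 µg/ml, with compound dissolved in 2% DMSO, in 96-well plates. Filamentous fungal spores came from 10-day SDA slants at 28 °C, and yeast from SDB grown 48 h at 28 °C. Incubation was 48-72 h at 28 °C. MIC was the lowest concentration with no visible fungal growth.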
# Candida albicans [21] = assay: Antifungal activity against Candida albicans MTCC 227 after 48 to 72 hrs by twofold serial dilution method; format: functional; outline: as §6
# Botrytis cinerea [22] = assay: Antifungal activity against Botrytis cinerea after 48 to 72 hrs by twofold serial dilution method; format: functional; outline: as §6
# Staphylococcus aureus [23] = assay: Antibacterial activity against Staphylococcus aureus MTCC 96 at 1000 ug/disc after 24 hrs by disc diffusion assay; format: functional; details: MTCC 96, 24 h, read-out: IZ
# Outline: (§7)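 Disc diffusion on Mueller Hinton agar. Cultures (about 10^4 CFU/ml) were swabbed on and dried 10 min. Discs loaded at 1000 µg/disc were left 30 min at room temperature for diffusion, with a solvent negative control. Plates were incubated 24 h at 37 °C. Inhibition zones were measured in mm, and the experiment was done twice.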
# Staphylococcus aureus [24] = assay: Antibacterial activity against methicillin-resistant Staphylococcus aureus at 1000 ug/disc after 24 hrs by disc diffusion assay; format: functional; details: read-out: IZ
# Outline: (§8)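 Disc diffusion on Mueller Hinton agar. Bacteria were grown 24 h at 37 °C in MHB and diluted to about 10^4 CFU/ml, swabbed onto plates and dried 10 min. Discs were loaded at 1000 μg/disc and held 30 min at room temperature for diffusion. Solvent served as negative control. After 24 h at 37 °C, inhibition zones were read in mm; run twice.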
# Micrococcus luteus [25] = assay: Antibacterial activity against Micrococcus luteus at 1000 ug/disc after 24 hrs by disc diffusion assay; format: functional; details: read-out: IZ; outline: as §7
# Klebsiella aerogenes [26] = assay: Antibacterial activity against Enterobacter aerogenes MTCC 111 at 1000 ug/disc after 24 hrs by disc diffusion assay; format: functional; details: MTCC 111, 24 h, read-out: IZ; outline: as §7
# Proteus vulgaris [27] = assay: Antibacterial activity against Proteus vulgaris MTCC 1771 at 1000 ug/disc after 24 hrs by disc diffusion assay; format: functional; details: MTCC 1771, 24 h, read-out: IZ; outline: as §7
# Klebsiella pneumoniae [28] = assay: Antibacterial activity against Klebsiella pneumoniae MTCC 109 at 1000 ug/disc after 24 hrs by disc diffusion assay; format: functional; details: MTCC 109, 24 h, read-out: IZ; outline: as §7
# Salmonella typhimurium [29] = assay: Antibacterial activity against Salmonella Typhimurium MTCC 1251 at 1000 ug/disc after 24 hrs by disc diffusion assay; format: functional, Salmonella enterica subsp. enterica serovar Typhimurium; details: Salmonella enterica, MTCC 1251, 24 h; read-out: IZ; outline: as §7
# [30] = system: Salmonella enterica subsp. enterica serovar Paratyphi B; assay: Antibacterial activity against Salmonella paratyphi B at 1000 ug/disc after 24 hrs by disc diffusion assay; format: functional; details: read-out: IZ; outline: as §8
Structure (SMILES),MIC (Staphylococcus aureus [1]) [µg/mL],MIC (Staphylococcus aureus [2]) [µg/mL],MIC (Micrococcus luteus [3]) [µg/mL],MIC (Klebsiella aerogenes [4]) [µg/mL],MIC (Proteus vulgaris [5]) [µg/mL],MIC (Klebsiella pneumoniae [6]) [µg/mL],MIC (Salmonella typhimurium [7]) [µg/mL],MIC [8],inhibition zone (IZ) [17] [mm],zone of inhibition at 1000 µg/disc (Candida albicans [18]) [mm],zone of inhibition at 1000 µg/disc (Botrytis cinerea [19]) [mm],MIC [20] [µg/mL],MIC (Candida albicans [21]) [µg/mL],MIC (Botrytis cinerea [22]) [µg/mL],zone of inhibition at 1000 µg/disc (Staphylococcus aureus [23]) [mm],zone of inhibition at 1000 µg/disc (Staphylococcus aureus [24]) [mm],zone of inhibition at 1000 µg/disc (Micrococcus luteus [25]) [mm],zone of inhibition at 1000 µg/disc (Klebsiella aerogenes [26]) [mm],zone of inhibition at 1000 µg/disc (Proteus vulgaris [27]) [mm],zone of inhibition at 1000 µg/disc (Klebsiella pneumoniae [28]) [mm],also measured
CN[C@@H]1[C@H](O[C@H]2[C@H](O[C@H]3[C@H](O)[C@@H](O)[C@H](N=C(N)N)[C@@H](O)[C@@H]3N=C(N)N)O[C@@H](C)[C@]2(O)C=O)O[C@@H](CO)[C@H](O)[C@H]1O [STREPTOMYCIN],6.25,> 100,6.25,25,6.25,6.25,30,inactive,,,,,,,,,,,,,zone of inhibition at 10 µg/disc (Staphylococcus aureus [9]): 16 mm; zone of inhibition at 10 µg/disc (Staphylococcus aureus [10]): 20 mm; zone of inhibition at 10 µg/disc (Micrococcus luteus [11]): 23 mm; zone of inhibition at 10 µg/disc (Klebsiella aerogenes [12]): 22 mm; zone of inhibition at 10 µg/disc (Proteus vulgaris [13]): 22 mm; zone of inhibition at 10 µg/disc (Klebsiella pneumoniae [14]): 20 mm; zone of inhibition at 10 µg/disc (Salmonella typhimurium [15]): 23 mm; zone of inhibition at 10 µg/disc [16]: 17 mm
CN1CC2=C(C(=O)c3ccccc3C2=O)C12C(=O)Nc1ccccc12 (centres undefined),62.5,250,125,250,250,125,125,250 µg/mL,11,10,10,250,125,125,15,10,13,10,11,13,zone of inhibition at 1000 µg/disc (Salmonella typhimurium [29]): 12 mm; zone of inhibition at 1000 µg/disc [30]: 10 mm
CCCCN1C(=O)C2(C3=C(CN2C)C(=O)c2ccccc2C3=O)c2ccccc21 (centres undefined),62.5,500,250,500,500,250,125,500 µg/mL,11,10,9,250,500,500,17,8,13,10,10,13,zone of inhibition at 1000 µg/disc (Salmonella typhimurium [29]): 15 mm; zone of inhibition at 1000 µg/disc [30]: 9 mm
Cc1ccc2c(c1)C1(C(=O)N2C)C2=C(CN1C)C(=O)c1ccccc1C2=O (centres undefined),15.6,125,125,62.5,125,250,15.6,500 µg/mL,10,12,11,500,250,250,22,14,15,17,16,13,zone of inhibition at 1000 µg/disc (Salmonella typhimurium [29]): 22 mm; zone of inhibition at 1000 µg/disc [30]: 8 mm
CCCCCCN1C(=O)C2(C3=C(CN2C)C(=O)c2ccccc2C3=O)c2ccccc21 (centres undefined),250,500,250,250,500,500,62.5,500 µg/mL,12,14,10,250,125,500,12,10,10,13,10,10,zone of inhibition at 1000 µg/disc (Salmonella typhimurium [29]): 16 mm; zone of inhibition at 1000 µg/disc [30]: 8 mm
